TAAR1 antagonist: human TAAR1 antagonism; Q96RJ0; CHO RD-HGA16 TAAR1, Fluo-8 calcium fluorescence, antagonist; inhibition, % at 3 µM; 1.5% of 360,000 active; AID 624466;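 active = inhibition above a per-plate cutoff, the mean inhibition of test compounds on that plate plus 3 SD, cut at about 49% in these data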
Target sequence (Q96RJ0 whole entry, looked up): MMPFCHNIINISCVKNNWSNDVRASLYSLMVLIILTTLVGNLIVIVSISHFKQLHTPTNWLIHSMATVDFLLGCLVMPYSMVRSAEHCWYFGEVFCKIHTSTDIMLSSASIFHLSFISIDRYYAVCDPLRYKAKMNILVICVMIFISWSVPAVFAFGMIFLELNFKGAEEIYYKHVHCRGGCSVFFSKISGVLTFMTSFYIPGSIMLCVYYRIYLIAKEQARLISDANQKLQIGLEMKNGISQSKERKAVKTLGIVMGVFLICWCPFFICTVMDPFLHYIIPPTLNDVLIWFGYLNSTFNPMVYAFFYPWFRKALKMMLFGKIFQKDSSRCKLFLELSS
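System: RD-HGA16 CHO cells with stable hTAAR1 and Gα16 | Probe or stimulus: EC80 β-phenethylamine stimulus | Dosing: 3 µM, single point | Times: Dye loading 75 min at 37 °C, then 30 min room temperature | Measured by: Fluo-8 calcium-sensitive fluorescence | Read-out basis: % inhibition of agonist calcium response | Replicates: n of 1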
TAAR1 ag: human TAAR1 agonism; 0.99% of 360,000 active; CHO RD-HGA16 TAAR1, Fluo-8 calcium fluorescence; vehicle wells 0%, saturating PEA agonist 100%; Q96RJ0; AID 624467; activation, % at 3 µM;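 active = activation above the mean activation of all test compounds in the run plus 3 SD, cut at about 38% in these data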
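Benchmarks: low control DMSO, high control PEA (EC100); System: CHO RD-HGA16 cells carrying human TAAR1 plus Gα16; Detection: Fluo-8 fluorescence, 5 s baseline then 140 s kinetic read; Schedule: 17-24 h plating, Fluo-8 75 min 37 °C, 30 min RT; Read-out basis: % activation from peak over basal fluorescence ratio, DMSO-to-PEA scaled.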
CRFBP-R2 block: CRF-BP/CRF-R2 complex antagonism; HEK293 CRF-R2/CRF-BP, CRF-induced calcium fluorescence; inhibition, % at 11.8 µM; AID 588475; 0.59% of 350,000 active;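 active = inhibition of the ligand-induced calcium signal above about 50% at the single tested concentration, limit read from the data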
CRFR2-BP ag: agonists of human CRF-binding protein/CRF-R2 receptor complex. HEK293 CRF-R2/CRF-BP, calcium dye fluorescence (FLIPR); percent of saturating CRF peptide response. activation, % at 13.2 µM. 0.46% of 350,000 active. AID 588473;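 active = activation of at least 50%, plus an integration ratio under a set limit after plate pattern correction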
TMEM16A inh: mouse TMEM16A channel inhibition, primary screen; HEK293 TMEM16A/YFP iodide influx fluorescence, ionomycin; normalized B-score (activity score, 25-100; higher = stronger inhibition) at 10 µM; 1.2% of 310,000 active; AID 588511;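 active = ratio plate-corrected score three or more library SD toward inhibition, starting fluorescence score within five deviations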;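 note: score derived from kinetic fluorescence span divided by baseline fluorescence per well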
ANO1 activ: activators or potentiators of mouse TMEM16A chloride channel | Q8BHY3 | HEK293 TMEM16A/YFP-H148Q/I152L, iodide quench fluorescence; active compounds read low | B-score at 10 µM | 0.3% of 340,000 active;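 active = fluorescence-ratio B-score plate-corrected deviation score at least 3 library SD below zero, with starting fluorescence score within 5 deviations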;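 note: channel opened by trigger with iodide after compound preincubation; score built on the fluorescence ratio of max minus min over baseline; more negative score means more quench and so TMEM16A activation or potentiation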
Large screens that a line does not name were inactive. Compounds with a hit are over-represented: about 3.9% of the library has one in this group of screens.

CN1CCc2cccc(Cl)c2CC1	TAAR1 antagonist 85.6, TAAR1 ag 102.2
C[C@H]1CN([C@@H](C)CO)C(=O)CCCn2cc(nn2)CO[C@@H]1CN(C)C(=O)Oc1cccc2ccccc12	none (no result: CRFBP-R2 block, CRFR2-BP ag, TMEM16A inh, ANO1 activ)
CC(C)c1ccc(N2C(=O)NC(=O)/C(=C/C=C/c3ccco3)C2=O)cc1	none
N[C@@H](Cc1ccc(N(CCCl)CCCl)cc1)C(=O)O	none
Cc1cccc(NP(=O)(Oc2ccccc2F)Oc2ccccc2F)c1C	TAAR1 antagonist 54
C=CCN1CCC2(C)c3cc(O)ccc3CC1C2C (stereo not given)	CRFR2-BP ag 63
Clc1cc(Cl)c(-c2cc(Cl)c(Cl)cc2Cl)cc1Cl	none (no result: TMEM16A inh)
c1ccc(-c2cc(-c3ccccc3)[n+](-c3ccccc3)c(-c3ccccc3)c2)cc1	TAAR1 antagonist 71.9, TMEM16A inh 25
C[C@]12CCC3C(CC[C@H]4C[C@@H](O)CC[C@]34C)C1C[C@@H](O)[C@@H]2O (stereo not given in full)	none (no result: TMEM16A inh)
CN(C)P(=O)(NC(=O)c1cccn1C)N(C)C	CRFBP-R2 block 107.0
COc1cc(/C=N/NP(=S)(c2ccccc2)c2ccccc2)ccc1O	none
CCC1(c2ccccc2)C(=O)N(C)C(=O)N(C)C1=O	none
C[N+](C)(C)CC#CCN1CCCC1=O	ANO1 activ -7.93
CCCC(=O)N(C)C1=Nc2ccc(Cl)cc2C(c2ccccc2)=[N+]([O-])C1	none
O=C1NC(=O)C(CCc2ccncc2)(Cc2ccc3c(c2)OCO3)C(=O)N1CCc1ccccc1 (stereo not given)	TAAR1 antagonist 49
CCCCn1c(=O)c(C(=O)NCc2ccc(Cl)cc2)c(O)c2ccccc21	none
CCC1(CC)C(=O)N(Cc2ccccc2)C(=O)N(Cc2ccccc2)C1=O	CRFBP-R2 block 86.6 (no result: TAAR1 antagonist, TAAR1 ag)
CCOc1cccc(=NC2CCCCC2)c2c(C)n(C)c(C)c12	TMEM16A inh 100
CCNc1nc(NC(C)(C)C)nc(SC)n1	none
Cc1ccc(-c2cc(-c3ccc(C)cc3)[n+](-c3ccccc3)c(-c3ccc(C)cc3)c2)cc1	CRFR2-BP ag 60.3, TMEM16A inh 100 (no result: TAAR1 antagonist, TAAR1 ag)
CN(C)c1ccc(-[n+]2c(-c3ccccc3)cc(-c3ccccc3)cc2-c2ccccc2)cc1	none (no result: TMEM16A inh)
Nc1cccc2c1Cc1cc([N+](=O)[O-])ccc1-2	CRFR2-BP ag 61.5 (no result: TMEM16A inh)
C[C@]12CCC3C(CC[C@H]4C[C@H](O)CC[C@]34C)C1C[C@@H](O)[C@@H]2O (stereo not given in full)	none (no result: TMEM16A inh)
CN1C(=O)C(=Cc2ccc(N3CCCCCC3)o2)C(=O)N(C)C1=S	CRFR2-BP ag 99
O=[N+]([O-])O[C@H]1CO[C@H]2[C@@H]1OC[C@H]2O[N+](=O)[O-]	none
Oc1ccc(/C=N/NP(=S)(c2ccccc2)c2ccccc2)cc1	CRFBP-R2 block 51.5
CCOc1ccc(-c2c(C)n(-c3ccc(OCC)cc3)c3[n+]2CCCCC3)cc1	TMEM16A inh 25
Cc1cccc(C)c1-n1nnnc1C(c1ccccc1)N1CCC2(CC1)C(=O)NCN2c1ccccc1 (stereo not given)	none (no result: CRFBP-R2 block, CRFR2-BP ag, TMEM16A inh, ANO1 activ)
Cc1c(NS(=O)(=O)c2ccccc2)ccc([N+](=O)[O-])c1Cl	CRFBP-R2 block 54 (no result: TMEM16A inh)
Cc1cc(/C=C2\C(=O)NC(=O)N(C)C2=O)c(C)n1-c1ccc2c(c1)OCO2	none
CCN(CCNc1ccc([N+](=O)[O-])c2cccnc12)S(=O)(=O)c1ccccc1	none
COc1ccc(-n2nnnc2C(c2ccccc2)N2CCC(n3c(=O)[nH]c4ccccc43)CC2)cc1 (stereo not given)	TAAR1 antagonist 67 (no result: CRFBP-R2 block, CRFR2-BP ag, TMEM16A inh, ANO1 activ)
CCC(=NCc1cccnc1)c1c(O)n(-c2ccc(Cl)cc2)c(=O)[nH]c1=O	none
CCc1ccccc1N1C(=O)/C(=C/c2ccc(N3CCN(C)CC3)o2)C(=O)NC1=S	CRFR2-BP ag 55
Cc1ccccc1N1C(=O)NC(=O)/C(=C/c2ccc(N3CCOCC3)o2)C1=O	none
COc1ccc(CCN)cc1OC	none
O=C(c1cc(Cl)cc(Cl)c1)N1Cc2ccccc2-n2nncc2C1	none (no result: TMEM16A inh, ANO1 activ)
CC(=O)NCC1=C(c2ccc(S(C)(=O)=O)cc2)C[C@@H]2CC[C@H]1N2CCOc1ccccc1	none (no result: CRFBP-R2 block, CRFR2-BP ag, TMEM16A inh, ANO1 activ)
O=C1Nc2ccccc2Oc2ccccc21	none (no result: TMEM16A inh, ANO1 activ)
O=C(Cn1ncn2c(cc3cc(F)ccc32)c1=O)N1CCC2(CC1)OCCO2	none
CCN(C(=O)COC(=O)c1cc(C)n(C2CC2)c1C)c1ccccc1	none (no result: TMEM16A inh)
COC(=O)C1C(c2ccc(Cl)cc2)CC2CCC1N2C (stereo not given)	none (no result: CRFBP-R2 block, CRFR2-BP ag, TMEM16A inh, ANO1 activ)
NCCc1ccc(OCc2ccccc2)c(OCc2ccccc2)c1	TAAR1 ag 55.1 (no result: TMEM16A inh)
CN1CCN(CC#CCOc2ccc(Cl)cc2)CC1	none
CC1=C(O)C(=O)C=C2C1=CC=C1C2(C)CCC2(C)C3CC(C)(C(=O)O)CCC3(C)CCC12C (stereo not given)	TAAR1 antagonist 74, TAAR1 ag 41, ANO1 activ -10 (no result: TMEM16A inh)
NS(=O)(=O)c1ccc(-c2ccc(C=C3C(=O)NC(=O)NC3=O)o2)cc1	none
CCCN(CC#CCOc1ccc(OC)cc1)CCC	ANO1 activ -16.4
COC(=O)C1=C(c2ccc(F)cc2OCc2ccccc2)C[C@@H]2CC[C@H]1N2C(=O)NCc1ccc(C(F)(F)F)cc1	TAAR1 antagonist 53.1 (no result: TMEM16A inh)
Cn1cc(C(=O)c2ccccc2)c2ccccc21	CRFBP-R2 block 53
COc1ccc2[nH]c(C)c(CCNCc3cc(OC)c(OC)c(OC)c3)c2c1	none
C=CCN1CC[C@]23c4c5ccc(O)c4O[C@H]2/C(=N/NC(=O)c2ccccc2)CC[C@@]3(O)[C@H]1C5	none
COC(=O)C1=C(C(=O)OC)C2OC1c1cc3ccccc3cc12	TAAR1 antagonist 58.2, ANO1 activ -4.86 (no result: TMEM16A inh)
C=C(C)[C@@]12OC3(c4ccccc4)O[C@@H]1C1[C@@H]4O[C@]4(CO)[C@@H](O)[C@]4(O)C(=O)C(C)=C[C@H]4[C@@]1(O3)[C@H](C)[C@H]2OC(=O)/C=C/C=C/c1ccccc1 (stereo not given in full)	CRFBP-R2 block 111.5 (no result: TAAR1 antagonist, TAAR1 ag)
C=CCn1c(O)c(C(CC)=Nc2ccc(N(C)C)cc2)c(=O)[nH]c1=O	none
COc1ccccc1C(=O)Nc1ccc2c(c1)CC1(C(=O)N(C)C(=O)N(C)C1=O)C1CCCN21 (stereo not given)	CRFR2-BP ag 181.6
CCCCn1c(O)c(C(=O)/C=C/c2c[nH]c3ccccc23)c(=O)[nH]c1=O	CRFR2-BP ag 130
Cc1ccc(OC(=O)N(C)C[C@@H]2OCc3cnnn3CCCC(=O)N([C@H](C)CO)C[C@H]2C)cc1	none (no result: TMEM16A inh, ANO1 activ)
Cc1ccc(OC(=O)N(C)C[C@@H]2OCc3cnnn3CCCC(=O)N([C@@H](C)CO)C[C@@H]2C)cc1	CRFBP-R2 block 60.1 (no result: TMEM16A inh, ANO1 activ)
CCOC(=O)c1c(/N=C/C2C(=O)NC(=S)NC2=O)sc2c1CCC2	CRFR2-BP ag 98 (no result: TAAR1 antagonist, TAAR1 ag)
CCN(CC)S(=O)(=O)c1cccc(N=Nc2c(O)n(CC)c(=S)n(CC)c2=O)c1	none
Cc1cccc(C)c1-n1nnnc1C(C1CC1)N1CCC2(CC1)C(=O)NCN2c1ccccc1 (stereo not given)	TAAR1 antagonist 49.5 (no result: CRFBP-R2 block, CRFR2-BP ag, TMEM16A inh, ANO1 activ)

Screening data deposited in PubChem BioAssay by several laboratories.
